Structures are written as SMILES. Active and inactive are the calls of the source.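 Rule for the calls: active = phage lysis blocked by at least 50% at any tested dose; inconclusive = replicate wells disagree with each other; inactive = the rest.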

The first experiment has as its system E. coli UTI89 K1F phage lysis inhibition, OD600. The experiment is described as follows: inhibitors of K1F phage lysis, dose response, capsule biogenesis inhibitor project, E. coli UTI89, set 6 (AID 588386).
Details: not given
In outline:
(§1)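 System: E. coli UTI89 (K1) and kpsM mutant; buffer or medium: LB growth medium; incubation: 1.25 h compound pre-phage, 3 h lysis read, 37 °C shaking; technique: OD600 absorbance; read-out: phage lysis judged from OD600 3 h after phage infection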
What is called IC50 is the concentration at which inhibition is half-maximal. In the case of `O=C(Nc1ccncc1)c1ccc2ncsc2c1`, the IC50 was 1640 nM.

Test system in the next experiment: not listed separately
The description is as above. Conditions: E. coli UTI89 K1F phage lysis inhibition, OD600; at 100 µM (top of the series). In outline: as §1
On to `O=C(Nc1ccc(Cl)cc1)c1ccc2[nH]ccc2c1`, for which the inhibition of phage lysis is 0.86% (inactive).
As to `O=C(Nc1ccc(Cl)cc1)c1ccc2nc[nH]c2c1`, the inhibition of phage lysis is -0.32% (inactive).
Consider `O=C(Nc1ccc(F)cc1)c1ccc2[nH]ccc2c1`, for which the inhibition of phage lysis is -0.29% (inactive).
Take `O=C(Nc1ccccn1)c1ccc2ncccc2c1`: the inhibition of phage lysis is 1.21% (inactive).
Turning to `COc1ccc(NC(=O)c2ccc3[nH]ccc3c2)cc1`, the inhibition of phage lysis is -14.7% (inactive).
For the compound `O=C(Nc1ccc(F)cc1)c1ccc2nc[nH]c2c1`, the inhibition of phage lysis is 0.99% (inactive).
Same read-out and setting: under `O=C(Nc1ccccn1)c1ccc2nc[nH]c2c1` stands 0% (inactive).
The same measure, in the same setting: next, `O=C(NCc1ccco1)c1ccc2[nH]ccc2c1`: 0.86% (inactive); `O=C(Nc1ccc(Br)cc1)c1ccc2[nH]ccc2c1`: 1.16% (inactive); `O=C(Nc1ccncc1)c1ccc2ncccc2c1`: 0% (inactive).
Regarding `O=C(NCc1ccco1)c1ccc2nc[nH]c2c1`, the inhibition of phage lysis is 0% (inactive).
For `O=C(Nc1ccc(C(F)(F)F)cc1)c1ccc2nc[nH]c2c1`, the inhibition of phage lysis is -0.68% (inactive).
`O=C(Nc1ccc(C(F)(F)F)cc1)c1ccc2ncsc2c1`: the inhibition of phage lysis was 16.7% (inactive).
For `O=C(Nc1ccc(Cl)cc1)c1ccc2ncsc2c1`, the inhibition of phage lysis was 1.47% (inactive).
As to `O=C(Nc1ccc(Cl)cc1)c1ccc2ncccc2c1`, the inhibition of phage lysis is 1.19% (inactive).
For the compound `COC(=O)c1ccc(NC(=O)c2ccc3[nH]ccc3c2)cc1`, the inhibition of phage lysis was 0.87% (inactive).
In the case of `O=C(Nc1cccnc1)c1ccc2ncccc2c1`, the inhibition of phage lysis is 0.61% (inactive).
For the compound `O=C(NCc1ccco1)c1ccc2ncsc2c1`, the inhibition of phage lysis was 0.88% (inactive).
In the case of `O=C(Nc1ccc(C(F)(F)F)cc1)c1ccc2[nH]ccc2c1`, the inhibition of phage lysis was -0.66% (inactive).
Turning to `O=C(Nc1cccc(F)c1)c1ccc2nc[nH]c2c1`, the inhibition of phage lysis is 0% (inactive).
On to `COc1ccc(NC(=O)c2ccc3ncsc3c2)cc1`, for which the inhibition of phage lysis was 3.54% (inactive).
Regarding `O=C(Nc1ccccc1F)c1ccc2[nH]ccc2c1`, the inhibition of phage lysis is 0.33% (inactive).
For the compound `O=C(Nc1cccnc1)c1ccc2ncsc2c1`, the inhibition of phage lysis is 1.77% (inactive).
Turning to `O=C(Nc1cccc(F)c1)c1ccc2ncsc2c1`, the inhibition of phage lysis was 0.9% (inactive).
Same read-out and setting: next, `O=C(Nc1ccc(F)cc1)c1ccc2ncsc2c1`: -0.68% (inactive); `Cc1ccc(NC(=O)c2ccc3ncsc3c2)cc1`: 0% (inactive).
Turning to `O=C(Nc1ccccc1F)c1ccc2nc[nH]c2c1`, the inhibition of phage lysis was 0.34% (inactive).
As to `O=C(Nc1ccncc1)c1ccc2[nH]ccc2c1`, the inhibition of phage lysis was 0.29% (inactive).
Take `O=C(NCc1ccco1)c1ccc2ncccc2c1`: the inhibition of phage lysis was 0.91% (inactive).
On to `O=C(Nc1ccc(F)cc1)c1ccc2ncccc2c1`, for which the inhibition of phage lysis was 0.3% (inactive).
Regarding `COc1ccc(NC(=O)c2ccc3nc[nH]c3c2)cc1`, the inhibition of phage lysis was 0.32% (inactive).
Turning to `O=C(Nc1cccnc1)c1ccc2[nH]ccc2c1`, the inhibition of phage lysis was 0.87% (inactive).
Same read-out and setting: next, `O=C(Nc1ccc(Br)cc1)c1ccc2ncsc2c1`: 0% (inactive); `Cc1ccc(NC(=O)c2ccc3[nH]ccc3c2)cc1`: -2.3% (inactive).
Consider `O=C(Nc1ccc(Br)cc1)c1ccc2nc[nH]c2c1`, for which the inhibition of phage lysis was 0% (inactive).
On to `O=C(Nc1cccc(F)c1)c1ccc2ncccc2c1`, for which the inhibition of phage lysis is -1.15% (inactive).
Regarding `O=C(Nc1ccccc1F)c1ccc2ncsc2c1`, the inhibition of phage lysis is 0.6% (inactive).
As to `O=C(Nc1ccccc1F)c1ccc2ncccc2c1`, the inhibition of phage lysis is -2.29% (inactive).
With `O=C(Nc1cccc(F)c1)c1ccc2[nH]ccc2c1`, the inhibition of phage lysis is -0.99% (inactive).
Take `COC(=O)c1ccc(NC(=O)c2ccc3ncsc3c2)cc1`: the inhibition of phage lysis is 11.5% (inactive).
